For assay [1], the system named is SMMC-7721. In words: Cytotoxicity against human SMMC7721 cells for 72 hrs under hypoxic condition by MTT assay. It counts as functional, cell-based. The conditions noted are these: SMMC-7721, 72 h. In outline:
(§1)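 RPMI-1640 with heat-inactivated 10% FBS plus penicillin/streptomycin; hypoxia 3% O2, 5% CO2 or normoxia 20% O2, 5% CO2, 37 °C. Compounds dissolved in DMSO at 10.0 mg/mL (stock), then diluted; cells seeded 5×10³ per well. Viability read by MTT kit; IC50 taken as concentration giving 50% absorbance inhibition versus control cells.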
(In general: Tetrazolium dyes change colour on reduction, which living cells bring about.)

For assay [2], the system named is SMMC-7721. In words: Cytotoxicity against human SMMC7721 cells for 72 hrs under normoxic condition by MTT assay. It counts as functional, cell-based. The conditions noted are these: SMMC-7721, 72 h. Put shortly: as §1
Assay [3] relates to K562. Briefly: Cytotoxicity against human K562 cells for 72 hrs under hypoxic condition by MTT assay. The format is functional, cell-based. The conditions noted are these: K562, 72 h. Put shortly:
as §1

Assay [4] relates to K562. Briefly: Cytotoxicity against human K562 cells for 72 hrs under normoxic condition by MTT assay. The format is functional, cell-based. The conditions noted are these: K562, 72 h. In outline: as §1
The subject of assay [5] is KB. Briefly: Cytotoxicity against human KB cells for 72 hrs under hypoxic condition by MTT assay. It counts as functional, cell-based. Put shortly:
as §1

Assay [6] has as its system KB. In words: Cytotoxicity against human KB cells for 72 hrs under normoxic condition by MTT assay. The format is functional, cell-based. Put shortly: as §1
In assay [7] the test system is A549. Briefly: Cytotoxicity against human A549 cells for 72 hrs under hypoxic condition by MTT assay. The format is functional, cell-based. As to conditions: A549, 72 h. In outline:
as §1

Assay [8] has as its system A549. In words: Cytotoxicity against human A549 cells for 72 hrs under normoxic condition by MTT assay. The format is functional, cell-based. The conditions noted are these: A549, 72 h. In outline:
as §1

The subject of assay [9] is PC-3. Briefly: Cytotoxicity against human PC3 cells for 72 hrs under hypoxic condition by MTT assay. It counts as functional, cell-based. The conditions noted are these: PC-3, 72 h. Put shortly:
as §1

Assay [10] concerns PC-3. Briefly: Cytotoxicity against human PC3 cells for 72 hrs under normoxic condition by MTT assay. The format is functional, cell-based. The conditions noted are these: PC-3, 72 h. In outline:
as §1

Assay [11] has as its system K562. In words: Induction of apoptosis in human K562 cells under normoxic condition assessed as DNA fragmentation at 10 uM for 48 hrs using propidium iodide by flow cytometry. It counts as functional, cell-based. In outline: (§2)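 K562 held under hypoxia (3% O2, 5% CO2) or normoxia (20% O2, 5% CO2) at 37 °C, treated 48 h. Cells washed in PBS, fixed in 75% ethanol at −20 °C overnight, RNase-treated 30 min at 37 °C, PI-stained 30 min at room temperature in the dark. DNA content and apoptotic fraction read by flow cytometry.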
A general note: A flow cytometer gives signals particle by particle.

Assay [12] has as its system K562. In words: Induction of apoptosis in human K562 cells under hypoxic condition assessed as DNA fragmentation at 10 uM for 48 hrs using propidium iodide by flow cytometry. The format is functional, cell-based. Put shortly: as §2
Assay [13] deals with K562. In words: Induction of apoptosis in human K562 cells under normoxic condition assessed as accumulation at Sub-G1 phase at 10 uM for 48 hrs using propidium iodide by flow cytometry (reference value: 5.27%). It counts as functional.
Assay [14] has as its system K562. Briefly: Induction of apoptosis in human K562 cells under hypoxic condition assessed as accumulation at Sub-G1 phase at 10 uM for 48 hrs using propidium iodide by flow cytometry (reference value: 13.03%). It counts as functional.
Assay [15] has as its system K562. Briefly: Induction of apoptosis in human K562 cells under hypoxic condition assessed as decrease in procaspase-3 level at 10 uM for 48 hrs by Western blotting. It counts as functional, cell-based. Put shortly: (§3)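 K562 treated 48 h under hypoxia (3% O2) or normoxia (20% O2), 5% CO2, 37 °C. Lysis buffer: 150 mM NaCl, 50 mM Tris-HCl pH 8.0, 2 mM EGTA, 2 mM EDTA, 25 mM NaF, 25 mM β-glycerophosphate, 0.2% Triton X-100, 0.3% NP-40, 0.1 mM PMSF. Extracts immunoblotted for procaspase-3, cleaved caspase-3, PARP and XIAP.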

Assay [16] concerns K562. Briefly: Induction of apoptosis in human K562 cells under hypoxic condition assessed as decrease in XIAP level at 10 uM for 48 hrs by Western blotting. It counts as functional, cell-based. Put shortly: as §3
(Immunoblotting shows a protein as a band on a membrane.)

The subject of assay [17] is K562. Briefly: Induction of apoptosis in human K562 cells under hypoxic condition assessed as decrease in PARP level at 10 uM for 48 hrs by Western blotting. It counts as functional, cell-based. In outline:
as §3

Assay [18] concerns K562. Briefly: Induction of apoptosis in human K562 cells under hypoxic condition assessed as caspase-3 cleavage at 10 uM for 48 hrs by Western blotting. The format is functional, cell-based. In outline: as §3
For assay [19], the system named is K562. Briefly: Induction of apoptosis in human K562 cells under hypoxic condition assessed as decrease in XIAP level at 10 uM for 48 hrs by Western blotting.
Assay [20] concerns K562. Briefly: Induction of apoptosis in human K562 cells under hypoxic condition assessed as decrease in PARP level at 10 uM for 48 hrs by Western blotting.
In assay [21] the test system is K562. Briefly: Induction of apoptosis in human K562 cells under hypoxic condition assessed as decrease in procaspase-3 level at 10 uM for 48 hrs by Western blotting.

Activity calls are given as the source filed them. The calls are words filed in the database; no cut-off is given here.

Take `COc1ccc(COCNc2n[n+]([O-])c3ccccc3[n+]2[O-])cc1`: the IC50 with SMMC-7721 [1] was 1.15 µM; with SMMC-7721 [2] it was 22 µM; in the assay on K562 [3], 0.66 µM; in the assay with K562 [4] it was 20.1 µM; with KB [5], 14.2 µM; in the assay on KB [6], 4.06 µM. The IC50 turned out to be 3.32 µM in the assay on A549 [7], 7.64 µM with A549 [8], 52.8 µM with PC-3 [9] and 14.5 µM with PC-3 [10]. The result in the assay with K562 [11], in the assay with K562 [12], in the assay on K562 [15], in the assay on K562 [16], in the assay with K562 [17] and in the assay on K562 [18] was Active. In addition, the result with K562 [19], in the assay on K562 [20] and in the assay with K562 [21] was Active. For the same molecule, the Activity is 14.95% with K562 [13] and 54.24% in the assay with K562 [14].
On to `[O-][n+]1nc(NCOCc2ccc(C(F)(F)F)cc2)[n+]([O-])c2ccccc21`, for which the IC50 in the assay with SMMC-7721 [1] is 0.78 µM; in the assay on SMMC-7721 [2] it was 9.45 µM; with K562 [3], 1.24 µM; in the assay with K562 [4], 18.3 µM; in the assay with KB [5], 19.8 µM; in the assay on KB [6], 0.39 µM. Besides, the half-maximal inhibitory concentration (IC50) in the assay on A549 [7] turned out to be 4.27 µM; in the assay on A549 [8], 8.42 µM; in the assay with PC-3 [9] it was 9.31 µM; in the assay with PC-3 [10], 7.65 µM. Also, the outcome with K562 [11], in the assay on K562 [12], in the assay with K562 [15], in the assay on K562 [16], with K562 [17] and in the assay with K562 [18] was Active. For the same molecule, the result with K562 [19], in the assay on K562 [20] and in the assay with K562 [21] was Active. Moreover, the Activity in the assay with K562 [13] is given as 9.5%; with K562 [14], 32.11%.
As for `CCOCNc1n[n+]([O-])c2ccccc2[n+]1[O-]`, the IC50 worked out at 4.23 µM with SMMC-7721 [1]; 27.1 µM in the assay on SMMC-7721 [2]; 4.99 µM in the assay with K562 [3]; 15.4 µM in the assay with K562 [4]; 22.5 µM in the assay with KB [5]; 2.8 µM with KB [6]. Further, the half-maximal inhibitory concentration (IC50) in the assay on A549 [7] was 4.09 µM; with A549 [8], 10.5 µM; with PC-3 [9], 7.4 µM; in the assay with PC-3 [10], 15.9 µM. Moreover, the outcome in the assay on K562 [11], with K562 [12], in the assay with K562 [15], in the assay with K562 [16], in the assay with K562 [17] and in the assay with K562 [18] was Active. For the same molecule, the outcome in the assay on K562 [19], with K562 [20] and in the assay on K562 [21] was Active. In addition, the Activity is 14.13% in the assay with K562 [13] and 33.07% in the assay with K562 [14].

For orientation: IC50 means the concentration at which inhibition is half-maximal. A lower IC50 goes with inhibition by little substance.

The values are drawn from ChEMBL document CHEMBL1687888, “Synthesis, hypoxia-selective cytotoxicity of new 3-amino-1,2,4-benzotriazine-1,4-dioxide derivatives” (Eur J Med Chem, 2011).
